Experimental data from ChEMBL document CHEMBL1147446, “Antagonists of human CCR5 receptor containing 4-(pyrazolyl)piperidine side chains. Part 3: SAR studies on the benzylpyrazole segment” (Bioorg Med Chem Lett, 2004).

Tests used:
[1] = Half life in dog (dosed as a mixture of five compounds at 0.5 mpk each via iv only); type: ADME, organism-based, Canis lupus familiaris; details: in vivo
In short: (§1)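 Dogs received a five-compound cassette by iv only, 0.5 mpk of each compound.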

Canis familiaris [2] = test: […] AUCN in dog ( (dosed as a mixture of five compounds at 0.5 mpk each via iv only); type: ADME, organism-based, Canis lupus familiaris; details: in vivo
[3] = Plasma clearance in dog (dosed as a mixture of five compounds at 0.5 mpk each via iv only); type: ADME, organism-based, Canis lupus familiaris; details: read-out: Clp; in short: as §1
[4] = target: C-C chemokine receptor type 5 (Homo sapiens, UniProt P51681); test: Inhibitory concentration for displacement of [125I]-MIP-1 alpha from recombinant human CC chemokine receptor 5 (CCR5) expressed in CHO cell; type: cell-based
Sequence of C-C chemokine receptor type 5 (P51681 whole entry): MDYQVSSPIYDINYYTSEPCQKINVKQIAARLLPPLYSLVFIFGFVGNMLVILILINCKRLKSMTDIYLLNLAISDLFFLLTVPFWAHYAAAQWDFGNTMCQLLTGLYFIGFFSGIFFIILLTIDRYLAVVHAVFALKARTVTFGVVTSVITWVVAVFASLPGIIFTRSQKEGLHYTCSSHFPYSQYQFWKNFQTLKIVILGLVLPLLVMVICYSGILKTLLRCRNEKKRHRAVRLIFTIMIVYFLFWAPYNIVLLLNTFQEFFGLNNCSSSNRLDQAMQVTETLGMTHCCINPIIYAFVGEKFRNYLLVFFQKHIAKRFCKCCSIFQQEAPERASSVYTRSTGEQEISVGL
In short: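 Competitive binding to CCR5 on CHO cell membranes, read as displacement of [125I]-labeled MIP-1α. IC50 values are means of triplicate determinations. Standard errors were normally <15% within an assay. Assay-to-assay variation was within ±2-fold, judged from a standard compound.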

D(3) dopamine receptor [5] = target: T1, D(3) dopamine receptor (Homo sapiens, UniProt P35462); test: (§2) Inhibitory activity against human dopamine receptor D3 at 10 uM
T1 sequence (P35462 whole entry): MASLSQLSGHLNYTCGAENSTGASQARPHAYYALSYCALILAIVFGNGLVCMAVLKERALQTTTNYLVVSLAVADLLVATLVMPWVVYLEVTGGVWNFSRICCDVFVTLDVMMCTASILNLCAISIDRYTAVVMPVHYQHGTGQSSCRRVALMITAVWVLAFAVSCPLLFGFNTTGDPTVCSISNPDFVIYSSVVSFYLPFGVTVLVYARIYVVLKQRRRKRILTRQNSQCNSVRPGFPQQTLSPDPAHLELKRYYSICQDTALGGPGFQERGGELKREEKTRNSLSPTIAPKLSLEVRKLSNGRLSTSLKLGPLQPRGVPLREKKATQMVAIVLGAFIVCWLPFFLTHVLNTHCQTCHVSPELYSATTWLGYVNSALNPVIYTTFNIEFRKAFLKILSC

[6] = target: Sodium-dependent dopamine transporter (Homo sapiens, UniProt Q01959); test: Inhibitory activity against human dopamine transporter at 10 uM
Sequence of Sodium-dependent dopamine transporter (Q01959 whole entry): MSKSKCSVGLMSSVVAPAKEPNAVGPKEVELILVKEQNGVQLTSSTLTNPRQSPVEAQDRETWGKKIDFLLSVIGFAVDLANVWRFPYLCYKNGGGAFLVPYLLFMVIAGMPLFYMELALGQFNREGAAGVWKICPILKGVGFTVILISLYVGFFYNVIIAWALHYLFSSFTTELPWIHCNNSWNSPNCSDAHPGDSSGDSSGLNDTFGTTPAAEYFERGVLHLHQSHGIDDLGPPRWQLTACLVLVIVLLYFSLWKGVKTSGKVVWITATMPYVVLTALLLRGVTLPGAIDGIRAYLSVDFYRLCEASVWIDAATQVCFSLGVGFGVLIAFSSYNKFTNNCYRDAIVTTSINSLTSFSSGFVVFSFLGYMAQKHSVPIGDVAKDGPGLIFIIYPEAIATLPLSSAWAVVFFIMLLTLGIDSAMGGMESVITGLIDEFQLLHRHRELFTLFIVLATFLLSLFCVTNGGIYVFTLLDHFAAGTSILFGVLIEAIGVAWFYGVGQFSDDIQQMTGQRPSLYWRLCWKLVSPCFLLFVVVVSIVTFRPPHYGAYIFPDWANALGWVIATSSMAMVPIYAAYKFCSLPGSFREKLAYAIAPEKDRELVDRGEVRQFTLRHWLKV

HeLa [7] = test: Antiviral activities in a cell culture HIV-1 infectivity inhibition assay using HeLa cells plus 50% normal human serum; type: functional
[8] = target: Sodium-dependent noradrenaline transporter (Homo sapiens) (UniProt P23975); test: Inhibitory activity against human adrenergic norepinephrine transporter at 10 uM
Sequence of Sodium-dependent noradrenaline transporter (Homo sapiens) (P23975 whole entry): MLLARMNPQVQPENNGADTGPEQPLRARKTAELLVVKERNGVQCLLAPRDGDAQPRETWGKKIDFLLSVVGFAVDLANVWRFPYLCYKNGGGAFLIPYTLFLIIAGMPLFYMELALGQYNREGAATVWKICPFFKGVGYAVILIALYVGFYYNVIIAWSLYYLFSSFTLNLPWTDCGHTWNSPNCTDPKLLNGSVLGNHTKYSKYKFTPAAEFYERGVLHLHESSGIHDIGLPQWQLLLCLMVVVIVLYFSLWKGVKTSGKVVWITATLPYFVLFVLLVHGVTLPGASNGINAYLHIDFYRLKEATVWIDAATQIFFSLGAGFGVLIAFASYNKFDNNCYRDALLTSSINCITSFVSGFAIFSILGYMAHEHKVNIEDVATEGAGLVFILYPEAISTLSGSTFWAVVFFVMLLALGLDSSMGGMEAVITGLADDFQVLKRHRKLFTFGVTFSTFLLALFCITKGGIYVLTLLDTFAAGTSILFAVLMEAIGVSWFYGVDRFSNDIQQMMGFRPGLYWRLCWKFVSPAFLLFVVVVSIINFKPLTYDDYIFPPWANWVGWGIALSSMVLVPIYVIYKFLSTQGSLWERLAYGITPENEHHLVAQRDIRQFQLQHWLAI

[9] = In vitro antiviral activity using peripheral blood mononuclear cell (PBMC) HIV-1 spread assay; type: functional; details: Homo sapiens
[10] = In vitro antiviral activity using peripheral blood mononuclear cell (PBMC) HIV-1 spread assay in presence of 50% normal human serum; type: functional
[11] = target: L-type calcium channel, benzothiazepine site (Rattus norvegicus, UniProt P22002+P27732+Q02485); test: Inhibition of binding to rat L-type Calcium channel benzothiazepine site at 10 uM; type: functional
HeLa [12] = test: Antiviral activities in a cell culture HIV-1 infectivity inhibition assay using HeLa cells; type: functional; details: Homo sapiens
[13] = (§3) Inhibitory activity against rat Na+ channel site 2 at 10 uM
in vivo [14] = details: rat, plasma
in vivo [15] = details: rat
in vivo [16] = details: rat; remark: listed apart in the source
Rattus norvegicus = organism: Rattus norvegicus; test: as §3
Canis familiaris [17] = test: […] AUCN in dog (dosed as a mixture of five compounds at 0.5 mpk each via iv only); type: ADME, organism-based, Canis lupus familiaris; details: in vivo
D(3) dopamine receptor [18] = target: T1, D(3) dopamine receptor; test: as §2; remark: listed apart in the source

half-life [1] [h] | AUC N (Canis familiaris [2]) [uM hr dose-1] | clearance [3] [mL/min/kg] | IC50 [4] [nM] | inhibition (D(3) dopamine receptor [5]) [%] | inhibition [6] [%] | inhibition [8] [%] | inhibition at 10 µM [11] [%] | IC90 (HeLa [12]) [nM] | IC50 [13] [nM] | clearance (in vivo [14]) [mL/min/kg] | bioavailability (in vivo [15]) [%] | half-life (in vivo [16]) [h] | inhibition (Rattus norvegicus) [%] | AUC N (Canis familiaris [17]) [uM hr dose-1] | IC50 (D(3) dopamine receptor [18]) [nM] | SMILES | IC90 (HeLa [7]) [nM] | IC95 [9] [nM] | IC95 [10] [nM]
1.8 | 2.3 | 13 | 0.9 |  |  |  |  | 0.4 |  | 1.7 | 68 | 1.4 |  |  |  | CCOc1ccc(Cc2cc(C3CCN(C[C@H]4CN([C@@H](C(=O)O)C(C)(C)C)C[C@@H]4c4cccc(F)c4)CC3)n(CC)n2)cc1 | 33 |  | 
 |  |  | 0.3 |  |  |  |  | < 0.14 |  | 3.3 | 19 | 1.18 |  |  |  | CC[C@H](C)[C@H](C(=O)O)N1C[C@H](CN2CCC(c3cc(Cc4ccc(C(C)C)cc4)nn3CC)CC2)[C@@H](c2cccc(F)c2)C1 | 11 |  | 
 |  |  | 1.6 |  |  |  |  | < 0.14 |  | 0.97 | 23 | 2.7 |  |  |  | CC[C@@H](C)[C@H](C(=O)O)N1C[C@H](CN2CCC(c3cc(Cc4ccc(OC(C)(C)C)cc4)nn3CC)CC2)[C@@H](c2cccc(F)c2)C1 | 3.7 |  | 
 |  |  | 0.4 |  |  |  |  | < 0.14 |  | 0.75 | 26 | 2.1 |  |  |  | CC[C@@H](C)[C@H](C(=O)O)N1C[C@H](CN2CCC(c3cc(Cc4ccc(OC5CCC5)cc4)nn3CC)CC2)[C@@H](c2cccc(F)c2)C1 | 33 |  | 
 |  |  | 1 |  |  |  |  | 0.4 |  | 4.8 | 22 | 1.2 |  |  |  | CCCCOc1ccc(Cc2cc(C3CCN(C[C@H]4CN([C@@H](C(=O)O)[C@@H](C)CC)C[C@@H]4c4cccc(F)c4)CC3)n(CC)n2)cc1 | 11 |  | 
 |  |  | 0.5 |  |  |  |  | < 0.14 |  | 27 | 19 | 1 |  |  |  | CCn1nc(Cc2ccc(OC(C)(C)C)cc2)cc1C1CCN(C[C@H]2CN([C@@H](C(=O)O)C3CCCCC3)C[C@@H]2c2cccc(F)c2)CC1 | 11 |  | 
 |  |  | 0.3 |  |  |  |  | 0.4 |  | 1.6 | 9.2 | 1.4 |  |  |  | CC[C@H](C)[C@H](C(=O)O)N1C[C@H](CN2CCC(c3cc(Cc4ccc(C(C)(C)C)cc4)nn3CC)CC2)[C@@H](c2cccc(F)c2)C1 | 11 |  | 
 |  |  | 1.1 |  |  |  |  | 11 |  | 7.6 | 7.8 | 0.91 |  |  |  | CCn1nc(Cc2ccc(F)cc2)cc1C1CCN(C[C@H]2CN([C@@H](C(=O)O)C(C)C)C[C@@H]2c2cccc(F)c2)CC1 | > 300 |  | 
 |  |  | 1.3 |  |  |  |  | 0.4 |  | 9.8 | 3.1 | 0.74 |  |  |  | CC[C@@H](C)[C@H](C(=O)O)N1C[C@H](CN2CCC(c3cc(Cc4ccc(C#N)cc4)nn3CC)CC2)[C@@H](c2cccc(F)c2)C1 | 33 |  | 
 |  |  | 0.3 |  |  |  |  | < 0.14 |  | 1.9 | 36 | 1 |  |  |  | CC[C@H](C)[C@H](C(=O)O)N1C[C@H](CN2CCC(c3cc(Cc4ccc(OC5CC5)cc4)nn3CC)CC2)[C@@H](c2cccc(F)c2)C1 | 11 |  | 
 |  |  | 1.3 |  |  |  |  | < 0.14 |  | 4 | 76 | 1.1 |  |  |  | CC[C@H](C)[C@H](C(=O)O)N1C[C@H](CN2CCC(c3cc(Cc4ccc(OC(C)(C)C)cc4)nn3CC)CC2)[C@@H](c2cccc(F)c2)C1 | 11 |  | 
 |  |  | 1.5 | 35 | -4 | 15 | 36 | 0.4 | 7200 |  |  |  |  |  |  | CC[C@H](C)[C@H](C(=O)O)N1C[C@H](CN2CCC(c3cc(Cc4ccc(OC)c(OC)c4)nn3CC)CC2)[C@@H](c2cccc(F)c2)C1 | 33 |  | 
 |  |  | 3.5 |  |  |  |  | 3.7 |  | 11 | 5.4 | 0.38 |  |  |  | CCn1nc(Cc2ccc(S(C)(=O)=O)cc2)cc1C1CCN(C[C@H]2CN([C@@H](C(=O)O)C(C)C)C[C@@H]2c2cccc(F)c2)CC1 | 33 |  | 

Continued, compound first:

SMILES | half-life [1] [h] | AUC N (Canis familiaris [2]) [uM hr dose-1] | clearance [3] [mL/min/kg] | IC50 [4] [nM] | inhibition (D(3) dopamine receptor [5]) [%] | inhibition [6] [%] | inhibition [8] [%] | inhibition at 10 µM [11] [%] | IC90 (HeLa [12]) [nM] | IC50 [13] [nM] | clearance (in vivo [14]) [mL/min/kg] | bioavailability (in vivo [15]) [%] | half-life (in vivo [16]) [h] | inhibition (Rattus norvegicus) [%] | AUC N (Canis familiaris [17]) [uM hr dose-1] | IC50 (D(3) dopamine receptor [18]) [nM] | IC90 (HeLa [7]) [nM] | IC95 [9] [nM] | IC95 [10] [nM]
CCn1nc(Cc2ccc(OC)c(OC)c2)cc1C1CCN(C[C@H]2CN([C@@H](C(=O)O)C(C)(C)C)C[C@@H]2c2cccc(F)c2)CC1 | 2.1 | 1.9 | 14 | 1.2 | 44 | 9 | 3 | -8 | < 0.14 | 3200 | 2.1 | 33 | 1.1 |  |  |  | 11 | 1.6 | 31
CCn1nc(Cc2ccc(S(C)(=O)=O)cc2)cc1C1CCN(C[C@H]2CN([C@@H](C(=O)O)C(C)(C)C)C[C@@H]2c2cccc(F)c2)CC1 | 0.55 | 0.24 | 108 | 1.6 | 39 | 36 | 13 | 15 | < 0.14 |  |  |  |  | 7 |  |  | 11 | 6.2 | 8.1
CCn1nc(Cc2ccc(C(F)(F)F)cc2)cc1C1CCN(C[C@H]2CN([C@@H](C(=O)O)C(C)(C)C)C[C@@H]2c2cccc(F)c2)CC1 | 2.8 |  | 5.5 | 0.3 |  |  |  |  | 0.4 |  |  |  |  |  | 4.9 |  | 33 |  | 
CCn1nc(Cc2ccccc2)cc1C1CCN(C[C@H]2CN([C@@H](C(=O)O)C(C)C)C[C@@H]2c2cccc(F)c2)CC1 |  |  |  |  | 45 | 15 | 21 | -3 |  |  |  |  | 1.4 | 32 |  |  | 300 |  | 
CCn1nc(Cc2ccc(C#N)cc2)cc1C1CCN(C[C@H]2CN([C@@H](C(=O)O)C(C)(C)C)C[C@@H]2c2cccc(F)c2)CC1 |  |  |  | 1.3 |  | 17 | 23 | 1 | < 0.14 |  |  |  |  | 44 |  | 4000 | 3.7 |  | 
CCn1nc(Cc2ccc(OC(C)C)cc2)cc1C1CCN(C[C@H]2CN([C@@H](C(=O)O)C(C)(C)C)C[C@@H]2c2cccc(F)c2)CC1 |  |  |  | 0.7 |  |  |  |  | < 0.14 |  | 0.98 | 49 | 1.4 |  |  |  | 11 |  | 
CCn1nc(Cc2ccc(-c3ccccc3)cc2)cc1C1CCN(C[C@H]2CN([C@@H](C(=O)O)C(C)C)C[C@@H]2c2cccc(F)c2)CC1 |  |  |  | 0.3 |  |  |  |  | < 0.14 |  | 0.32 | 26 | 5.7 |  |  |  | 100 |  | 
CCn1nc(Cc2cccc(F)c2)cc1C1CCN(C[C@H]2CN([C@@H](C(=O)O)C(C)C)C[C@@H]2c2cccc(F)c2)CC1 |  |  |  | 1.3 |  |  |  |  | 11 |  | 3.9 | 40 | 0.8 |  |  |  | 300 |  | 
CCn1nc(Cc2ccc(-c3ccccc3)cc2)cc1C1CCN(C[C@H]2CN([C@@H](C(=O)O)C(C)(C)C)C[C@@H]2c2cccc(F)c2)CC1 |  |  |  | 0.6 |  |  |  |  | 1.2 |  | 0.23 | 33 | 8.9 |  |  |  | 100 |  | 
